Square brackets hold non-standard residues; d marks the D form. Ends that are not written are not given here. Orn = NCCC[C@H](N)C(=O)O; Dab = NCC[C@H](N)C(=O)O; Dap = NC[C@H](N)C(=O)O

The results in this text go back to PMC2748801 (Journal of the American Chemical Society, 2009).

For series [1], the system named is hairpin from IRES domain IV of HCV (IRES). Format: binding. Particulars: for Discrimination ratio against IRES RNA: average Kd against other hairpins (RRE, TAR, 16S A-site)/Kd against IRES; for Kd against IRES hairpin (in words): fluorescence anisotropy, 3i and 3j relative to 3d. For orientation: Polarisation of emitted light reports the rotation of a fluorescent probe.

Series [2] is described as follows: Circular dichroism, α-helical content of peptide alone. Format: physicochemical. Particulars: CD; for helicity (first value): 10 mM H3PO4, 20 °C; for helicity (second value): 50% TFE in 10 mM H3PO4, 20 °C. In outline:
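Far-UV CD spectra of each free peptide, with no RNA, at 20 °C under temperature control, in 10 mM H3PO4 and in 50% TFE in the same buffer. Scans ran 190–250 nm with 1 nm bandwidth, 0.5 nm data pitch, 20 nm/min, 16 s response and 0.1 cm path, averaging three accumulations. α-Helical content was calculated from the spectra.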

For the substance Ac-LKKLLKLLKKLLKWAG-NH2 [2u], in series [1], the “Discrimination ratio against IRES RNA” value is given as 14 and the “Kd against IRES hairpin (in words)” value is reported as “subnanomolar”. In series [2], the “helicity (first value)” value is listed as 20% and the “helicity (second value)” value is 52%.
Ac-LKKLLKLLKKLWKLAG-NH2 [2t]: the “Discrimination ratio against IRES RNA” value in series [1] is 5.8. Besides, in series [2], the “helicity (first value)” value is recorded as 12% and the “helicity (second value)” value amounted to 58%.
For the substance Ac-LKKLLKLLKKWLKLAG-NH2 [2s], the “Discrimination ratio against IRES RNA” value in series [1] was determined as 5.8. Moreover, in series [2], the “helicity (first value)” value was 27% and the “helicity (second value)” value is recorded as 60%.
For Ac-LKKLLKLWKKLLKLAG-NH2 [2r] the same measures were 0.67, 14% and 59%.
In the case of Ac-LKKLLKWLKKLLKLAG-NH2 [2q], in series [1], the “Discrimination ratio against IRES RNA” value is 15 and the “Kd against IRES hairpin (in words)” value is reported as “subnanomolar”. Further, in series [2], the “helicity (first value)” value is on record as 19% and the “helicity (second value)” value is reported as 71%.
Take Ac-LKKLWKLLKKLLKLAG-NH2 [2p]: the “Discrimination ratio against IRES RNA” value in series [1] is recorded as 3.3. In series [2], the “helicity (first value)” value is reported as 20% and the “helicity (second value)” value worked out at 56%.
For the substance Ac-LKKWLKLLKKLLKLAG-NH2 [2o], in series [1], the “Discrimination ratio against IRES RNA” value is 5.5. In addition, in series [2], the “helicity (first value)” value amounted to 4.6% and the “helicity (second value)” value is listed as 52%.
Turning to Ac-WKKLLKLLKKLLKLAG-NH2 [2n], in series [1], the “Discrimination ratio against IRES RNA” value was found to be 2.4 and the “Kd against IRES hairpin (in words)” value is listed as “subnanomolar”. Moreover, in series [2], the “helicity (first value)” value stood at 48% and the “helicity (second value)” value is given as 65%.
LKKLLKLLKKLL[Dab]LAG [2h]: the “Discrimination ratio against IRES RNA” value in series [1] is reported as 2.0. Also, in series [2], the “helicity (first value)” value came out at 24% and the “helicity (second value)” value is 34%.
With LKKLLKLLKKLL[Dap]LAG [2i], the “Discrimination ratio against IRES RNA” value in series [1] turned out to be 12. Moreover, in series [2], the “helicity (first value)” value is 39% and the “helicity (second value)” value was found to be 54%.
Regarding LKKLLKLLKKLL[Dap]WAG [3g], the “Discrimination ratio against IRES RNA” value in series [1] is 9.4. In series [2], the “helicity (first value)” value amounted to 41% and the “helicity (second value)” value was found to be 63%.
For LKKLLKLLKKLL[Orn]LAG [2g] the same measures were 3.3, 36% and 53%.
The matching figures for LKKLLKLL[Dab]KLLKLAG [2e]: 6.5, 43% and 57%.
In the case of LKKLLKLL[Dap]KLLKLAG [2f], the “Discrimination ratio against IRES RNA” value in series [1] was found to be 0.6. In addition, in series [2], the “helicity (first value)” value was found to be 25% and the “helicity (second value)” value came out at 57%.
As to LKKLLKLL[Orn]KLLKLAG [2d], the “Discrimination ratio against IRES RNA” value in series [1] was 9.1. For the same substance, in series [2], the “helicity (first value)” value was 28% and the “helicity (second value)” value amounted to 57%.
The matching figures for LKKLLKLL[Orn]KLLKWAG [3f]: 1.0, 36% and 58%.
As to LKKLLKLL[Orn]KLL[Dap]LAG [2k], the “Discrimination ratio against IRES RNA” value in series [1] is listed as 25. In series [2], the “helicity (first value)” value was 48% and the “helicity (second value)” value was 61%.
As for LKKLLKLL[Orn]KLL[Dap]WAG [3h], the “Discrimination ratio against IRES RNA” value in series [1] turned out to be 1.6. In series [2], the “helicity (first value)” value was determined as 12% and the “helicity (second value)” value was 56%.
For the substance LKKLLKWLKKLL[Dap]LAG [3c], the “Discrimination ratio against IRES RNA” value in series [1] was 17. Moreover, in series [2], the “helicity (first value)” value amounted to 29% and the “helicity (second value)” value turned out to be 36%.
Take LKKLLKWL[Orn]KLLKLAG [3b]: the “Discrimination ratio against IRES RNA” value in series [1] is given as 4.2. In addition, in series [2], the “helicity (first value)” value turned out to be 34% and the “helicity (second value)” value stood at 52%.
As to LKKLLKWL[Orn]KLL[Dap]LAG [3d], the “Discrimination ratio against IRES RNA” value in series [1] worked out at 45. In addition, in series [2], the “helicity (first value)” value was determined as 32% and the “helicity (second value)” value is listed as 38%.
In the case of LKKLL[Dab]LLKKLLKLAG [2b], in series [1], the “Discrimination ratio against IRES RNA” value was 6.3. In series [2], the “helicity (first value)” value is recorded as 23% and the “helicity (second value)” value was determined as 63%.
Regarding LKKLL[Dab]LLKKLLKWAG [3e], the “Discrimination ratio against IRES RNA” value in series [1] worked out at 28. In series [2], the “helicity (first value)” value amounted to 39% and the “helicity (second value)” value is listed as 45%.
On to LKKLL[Dab]LLKKLL[Dap]LAG [2l], for which the “Discrimination ratio against IRES RNA” value in series [1] was found to be 13. In series [2], the “helicity (first value)” value is on record as 40% and the “helicity (second value)” value came out at 50%.
As for LKKLL[Dab]LL[Orn]KLLKLAG [2j], the “Discrimination ratio against IRES RNA” value in series [1] is given as 6.3. In series [2], the “helicity (first value)” value is 49% and the “helicity (second value)” value is reported as 57%.
For the substance LKKLL[Dab]LL[Orn]KLL[Dap]LAG [2m], the “Discrimination ratio against IRES RNA” value in series [1] is 4.9. Moreover, in series [2], the “helicity (first value)” value was 49% and the “helicity (second value)” value is given as 69%.
Regarding LKKLL[Dab]WLKKLLKLAG [3a], the “Discrimination ratio against IRES RNA” value in series [1] is recorded as 10. Besides, in series [2], the “helicity (first value)” value was found to be 29% and the “helicity (second value)” value is 55%.
For LKKLL[Dap]LLKKLLKLAG [2c], in series [1], the “Discrimination ratio against IRES RNA” value came out at 2.4. Further, in series [2], the “helicity (first value)” value was found to be 26% and the “helicity (second value)” value came to 61%.
LKKLL[Orn]LLKKLLKLAG [2a]: the “Discrimination ratio against IRES RNA” value in series [1] is 2.5. Further, in series [2], the “helicity (first value)” value amounted to 13% and the “helicity (second value)” value is 82%.
